Source: PubChem
CRFR2-BP antag: antagonists of CRF-binding protein/CRF-R2 receptor complex | HEK293 CRF-R2/CRF-BP, CRF-induced calcium fluorescence | AID 588475 | inhibition, % at 11.8 µM | 350,000 compounds, 0.59% hits;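 active means inhibition of the ligand-induced calcium signal above about 50% at the single tested concentration, limit read from the data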
GPR7 antag: antagonists of human GPR7 (neuropeptides B/W receptor 1). GPR7-expressing cells, fluorescence antagonist assay. P48145. 290,000 compounds, 1.1% hits. inhibition, % at 4.4 µM; in the data active means inhibition above about 16%, passing the limit was not always enough;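 further: cells stimulated with the agonist NPW; 0% = agonist with vehicle and 100% = vehicle without agonist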
Target sequence (P48145 whole entry, looked up): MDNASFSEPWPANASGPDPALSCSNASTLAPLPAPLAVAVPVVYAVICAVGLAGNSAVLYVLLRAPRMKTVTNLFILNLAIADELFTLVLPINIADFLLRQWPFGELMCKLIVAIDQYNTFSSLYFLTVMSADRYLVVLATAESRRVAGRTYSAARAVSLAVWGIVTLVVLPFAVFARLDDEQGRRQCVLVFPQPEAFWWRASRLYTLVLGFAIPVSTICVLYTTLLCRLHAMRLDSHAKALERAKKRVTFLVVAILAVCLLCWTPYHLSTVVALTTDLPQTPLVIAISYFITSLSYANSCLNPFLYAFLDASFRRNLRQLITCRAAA
TRPML3 agonist: agonists of human TRPML3 channel; Q8TDD5; HEK293 TRPML3-YFP, Fluo-8 calcium fluorescence; 100% = the carbachol control signal; activation, % at 3 µM; 220,000 compounds, 0.29% hits; AID 1448;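 active means activation above its plate's cutoff, the mean activation of the plate's test wells plus 3 SD, cut at about 12% in these data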;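 further: 0% = DMSO only wells and 100% = carbachol wells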
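Material: TRPML3-YFP stable HEK293 cells | Dosing: One concentration, 3 µM nominal, 0.3% DMSO | Timing: 125 s total fluorescence read per well | Technique: Fluo-8 calcium dye fluorescence, ex 470-495, em 515-575 nm | Measure: Percent activation from peak-to-basal fluorescence ratio, scaled between DMSO and carbachol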
zfTRPN1 agonist: zebrafish TRPN1 (NompC) channel agonism; HEK293 zebrafish TRPN1-YFP, Fluo-8 calcium fluorescence; 100% = response to 87 µM carbachol; activation, % at 3 µM; 220,000 compounds, 0.18% hits;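 active means activation above its plate's cutoff, the mean activation of test wells on that plate plus 3 SD, cut at about 19% in these data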;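 further: 0% = DMSO alone and 100% = 87 µM carbachol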
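Material: zebrafish TRPN1-YFP in HEK293 cells; Doses: single test compound dose, 3 µM nominal, 0.3% DMSO; Timing: dye loading 1 h at 37 °C, then 30 min room temperature; Technique: intracellular calcium fluorescence with Fluo-8; Benchmarks: high carbachol 87 µM, low DMSO alone.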
CRFR2-BP ag: CRF-BP/CRF-R2 complex agonism; HEK293 CRF-R2/CRF-BP, calcium dye fluorescence (FLIPR); percent of saturating CRF peptide response; activation, % at 13.2 µM; 350,000 compounds, 0.46% hits; AID 588473;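 active means activation of at least 50%, plus an integration ratio under a set limit after plate pattern correction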;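 further: plate controls were neutral control wells without compound for no effect and CRF at EC100 for full effect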
GPR7 antag conf: human GPR7 antagonism, confirmation assay. 2,400 compounds, 52% hits. AID 1952. shares compounds with GPR7 antag. GPR7-expressing cells, calcium fluorescence antagonist mode. inhibition, % at 4.4 µM; in the data active means inhibition above about 24%;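 further: stimulated with the GPR7 agonist NPW; 0% = agonist plus vehicle and 100% = vehicle alone without agonist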
MCHR1 antagonist: antagonizes human MCHR1, a GPR7 antagonist counter-screen; shares compounds with GPR7 antag; inhibition, % at 4.4 µM; 2,400 compounds, 62% hits; MCHR1-expressing cells, fluorescence antagonist assay; in the data active means inhibition above about 22%;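 further: 0% = vehicle with agonist and 100% = vehicle without agonist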
Starred values were filed as active, the others as inactive. An excerpt weighted towards active compounds, which were near 2% of everything screened.

What do the screens show for `COc1ccc(/C=C/c2ccc3cccc(O)c3n2)c(OC)c1OC`?
CRFR2-BP antag: 5.8; GPR7 antag: 32.5*; CRFR2-BP ag: 0.8; GPR7 antag conf: 20.3; MCHR1 antagonist: 62.0*

What do the screens show for `COc1ccc(CCNC(=O)CN(Cc2ccc(Cl)cc2)S(C)(=O)=O)cc1`?
CRFR2-BP antag: 2.6; GPR7 antag: 24.5*; CRFR2-BP ag: -2.0; GPR7 antag conf: 12.7; MCHR1 antagonist: 12.9

How did Cc1ccc(COC(=O)CCCN=C2NS(=O)(=O)c3ccccc32)cc1 do in these assays?
CRFR2-BP antag: 23.2; CRFR2-BP ag: 0.7

Results for CCCCCCCN1C(Nc2ccccc2)=NC[C@@H]1CC(C)C ?
CRFR2-BP antag: -11.6; GPR7 antag: 44.3*; CRFR2-BP ag: -0.3; GPR7 antag conf: 39.6*; MCHR1 antagonist: 34.0*

Results for CC1CCCCN1C(=O)COC(=O)c1cc(Cl)c2c(c1)OCO2 (configuration not stated) ?
CRFR2-BP antag: -4.2; CRFR2-BP ag: -0.8

Results for CCN(C(=O)CSc1nnc(COc2ccccc2F)n1N)c1c(N)n(Cc2ccccc2)c(=O)[nH]c1=O ?
CRFR2-BP antag: -3.3; CRFR2-BP ag: 0.3

Results for Cc1ccc(CN(Cc2cc3cccc(C)c3[nH]c2=O)C(=S)NCCCN(C)C)cc1 ?
CRFR2-BP antag: -68.6; GPR7 antag: 35.6*; TRPML3 agonist: 1.2; zfTRPN1 agonist: 9.9; CRFR2-BP ag: 43.6; GPR7 antag conf: 47.0*; MCHR1 antagonist: 29.9*

What do the screens show for `Cc1ccccc1OC(C)C(=O)N1CCC(Cc2ccccc2)CC1` (configuration not stated)?
CRFR2-BP antag: -13.5; GPR7 antag: 27.7*; CRFR2-BP ag: 2.5; GPR7 antag conf: 18.6; MCHR1 antagonist: 36.5*

How did CC(OC(=O)c1cccc(O)c1)C(=O)N(C)Cc1ccccc1 (configuration not stated) do in these assays?
CRFR2-BP antag: -1.5; CRFR2-BP ag: 1.3

How did COc1ccc(C=O)cc1COc1ccc(C)cc1[N+](=O)[O-] do in these assays?
CRFR2-BP antag: -16.3; GPR7 antag: 31.4*; TRPML3 agonist: 0.0; zfTRPN1 agonist: -1.8; CRFR2-BP ag: 0.1; GPR7 antag conf: 27.5*; MCHR1 antagonist: 61.0*

What do the screens show for `CCOC(=O)C1=NN(c2ccc(F)cc2)C2=NC(C)=C(C(=O)OC)C(c3cccs3)N12` (configuration not stated)?
CRFR2-BP antag: -17.1; GPR7 antag: 4.7; TRPML3 agonist: 0.5; zfTRPN1 agonist: -0.5; CRFR2-BP ag: 2.9

How did Cc1ccc(C)c(N/C(N)=N/c2nc(C)cc(C)n2)c1 do in these assays?
CRFR2-BP antag: -34.1; GPR7 antag: 61.1*; TRPML3 agonist: 20.8*; zfTRPN1 agonist: 35.8*; CRFR2-BP ag: 36.7; GPR7 antag conf: 66.2*; MCHR1 antagonist: 71.1*

What do the screens show for `CCC(=O)N(CC)c1nc(-c2ccc(OC)cc2)cs1`?
CRFR2-BP antag: -13.2; GPR7 antag: 27.3*; TRPML3 agonist: -0.6; zfTRPN1 agonist: -1.6; CRFR2-BP ag: 3.9; GPR7 antag conf: 2.3; MCHR1 antagonist: 13.2

What do the screens show for `O=C(Nc1ccc(Br)cc1)Nc1ccccc1Cl`?
CRFR2-BP antag: -4.9; GPR7 antag: 73.0*; TRPML3 agonist: 6.9; zfTRPN1 agonist: 12.3; CRFR2-BP ag: 3.7; GPR7 antag conf: 78.9*; MCHR1 antagonist: 62.8*

How did c1ccc(C2=NN(c3ccccc3)CC2)cc1 do in these assays?
CRFR2-BP antag: 0.4; GPR7 antag: -6.6; TRPML3 agonist: 0.2; zfTRPN1 agonist: -0.3; CRFR2-BP ag: -1.1

How did CCCc1ncc(CN2CCCC(C(=O)Nc3ccc(-c4cccc(OC)c4)cc3)C2)cn1 (configuration not stated) do in these assays?
CRFR2-BP antag: -30.4; GPR7 antag: -5.0; CRFR2-BP ag: 1.3
